Measured values from ChEMBL document CHEMBL1140894, “Non-vanillyl resiniferatoxin analogues as potent and metabolically stable transient receptor potential vanilloid 1 agonists” (Bioorg Med Chem, 2009).
pEC50, pKi: −log10 of the molar value. Active and inactive are the calls of the source. No cut-off for these calls is given here.

Columns and labels:
[1] = target: T1, Transient receptor potential cation channel subfamily V member 1 (Rattus norvegicus, UniProt O35433); assay: Agonist activity at rat TRPV1 receptor expressed in CHO cells assessed as calcium uptake; format: functional, cell-based
[2] = target: T1, Transient receptor potential cation channel subfamily V member 1; assay: Displacement of [3H]RTX form rat TRPV1 receptor expressed in CHO/VR1 cell system; format: cell-based
[3] = Metabolic stability in Sprague-Dawley rat liver microsomes at 10 ug/mL after 60 mins by HPLC; format: ADME, Microsome; conditions: read-out: Stability
[4] = target: Transient receptor potential cation channel subfamily V member 1 (Rattus norvegicus) (UniProt O35433); assay: Activity at rat TRPV1 receptor expressed in CHO cells assessed as changes in intracellular calcium levels at 75 pM by calcium imaging; format: cell-based
[5] = Metabolic stability in Sprague-Dawley rat plasma at 10 ug/mL after 240 mins by HPLC; format: ADME, cell-free; conditions: read-out: Stability
Procedure, shortened: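 Compound added to pre-warmed rat plasma to a final 10 μg/mL and incubated 240 min. Stopped with methanol at 0 and 240 min and quantified by LC-MS. Expressed as percent of initial concentration remaining.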

[6] = target: Transient receptor potential cation channel subfamily V member 1 (Rattus norvegicus) (UniProt O35433); assay: Agonist activity at rat TRPV1 receptor expressed in CHO cells assessed as calcium uptake relative to capsaicin; format: functional, cell-based

T1 sequence (O35433 whole entry): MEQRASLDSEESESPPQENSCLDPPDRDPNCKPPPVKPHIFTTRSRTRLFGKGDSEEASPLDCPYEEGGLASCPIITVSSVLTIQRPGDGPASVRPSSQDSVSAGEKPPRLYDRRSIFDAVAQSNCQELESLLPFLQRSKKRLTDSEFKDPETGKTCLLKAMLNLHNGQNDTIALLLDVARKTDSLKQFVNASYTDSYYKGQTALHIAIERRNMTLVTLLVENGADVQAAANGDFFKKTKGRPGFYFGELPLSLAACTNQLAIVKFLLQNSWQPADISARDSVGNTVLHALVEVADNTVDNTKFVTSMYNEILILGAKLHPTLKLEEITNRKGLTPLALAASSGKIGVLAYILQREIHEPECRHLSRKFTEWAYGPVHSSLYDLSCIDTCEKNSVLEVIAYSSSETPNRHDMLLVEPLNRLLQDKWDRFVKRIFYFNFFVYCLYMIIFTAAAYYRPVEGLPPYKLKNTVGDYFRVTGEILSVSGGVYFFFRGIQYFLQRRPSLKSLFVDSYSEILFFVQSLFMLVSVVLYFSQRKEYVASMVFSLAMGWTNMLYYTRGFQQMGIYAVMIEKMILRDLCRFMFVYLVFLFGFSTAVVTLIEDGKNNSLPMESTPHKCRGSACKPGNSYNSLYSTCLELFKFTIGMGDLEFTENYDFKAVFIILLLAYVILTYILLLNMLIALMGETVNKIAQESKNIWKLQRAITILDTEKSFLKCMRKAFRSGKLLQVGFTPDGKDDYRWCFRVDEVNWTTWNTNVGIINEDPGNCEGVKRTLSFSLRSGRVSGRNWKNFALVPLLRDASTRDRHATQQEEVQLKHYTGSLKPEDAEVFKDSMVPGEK
Sequence of Transient receptor potential cation channel subfamily V member 1 (Rattus norvegicus) (O35433 whole entry): as above

Row | Structure (SMILES) | pEC50 [1] | pKi [2] | remaining at 1 h, 10 ug/mL [3] [%] | Activity [4] | remaining at 4 h, 10 ug/mL [5] [%] | Activity [6] [%]
1 | C=C(C)[C@@]12C[C@@H](C)[C@@]34OC(Cc5ccccc5)(O[C@@H]1[C@@H]3C=C(COC(=O)Cc1cccc(F)c1)C[C@]1(O)C(=O)C(C)=C[C@@H]41)O2 | 8.72 | 8.62 | – | – | – | –
2 | C=C(C)[C@]12C[C@@H](C)[C@@]34O[C@](Cc5ccccc5)(O[C@@H]1[C@@H]3C=C(COC(=O)Cc1ccc(O)c(OC)c1)C[C@]1(O)C(=O)C(C)=C[C@@H]41)O2 [RESINIFERATOXIN] | 9.57 | 10.37 | 57.6 | Active | 71.7 | –
3 | C=C(C)[C@@]12C[C@@H](C)[C@@]34OC(Cc5ccccc5)(O[C@@H]1[C@@H]3C=C(COC(=O)Cc1c(F)c(F)c(F)c(F)c1F)C[C@]1(O)C(=O)C(C)=C[C@@H]41)O2 | – | 6.87 | – | – | – | 23
4 | C=C(C)[C@@]12C[C@@H](C)[C@@]34OC(Cc5ccccc5)(O[C@@H]1[C@@H]3C=C(COC(=O)Cc1ccc(NS(C)(=O)=O)c(F)c1)C[C@]1(O)C(=O)C(C)=C[C@@H]41)O2 | 8.61 | 9.08 | – | – | – | –
5 | C=C(C)[C@@]12C[C@@H](C)[C@@]34OC(Cc5ccccc5)(O[C@@H]1[C@@H]3C=C(COC(=O)Cc1ccccc1F)C[C@]1(O)C(=O)C(C)=C[C@@H]41)O2 | 8.33 | – | – | – | – | –
6 | C=C(C)[C@@]12C[C@@H](C)[C@@]34OC(Cc5ccccc5)(O[C@@H]1[C@@H]3C=C(COC(=O)Cc1ccc(F)c(F)c1)C[C@]1(O)C(=O)C(C)=C[C@@H]41)O2 | 8.26 | 9.01 | – | – | – | –
7 | C=C(C)[C@@]12C[C@@H](C)[C@@]34OC(Cc5ccccc5)(O[C@@H]1[C@@H]3C=C(COC(=O)Cc1ccc(F)cc1F)C[C@]1(O)C(=O)C(C)=C[C@@H]41)O2 | 8.74 | 9.05 | 57.9 | – | 88.3 | –
8 | C=C(C)[C@@]12C[C@@H](C)[C@@]34OC(Cc5ccccc5)(O[C@@H]1[C@@H]3C=C(COC(=O)Cc1ccc(F)cc1)C[C@]1(O)C(=O)C(C)=C[C@@H]41)O2 | 8.41 | 8.51 | – | – | – | –
9 | C=C(C)[C@@]12C[C@@H](C)[C@@]34OC(Cc5ccccc5)(O[C@@H]1[C@@H]3C=C(COC(=O)Cc1cc(F)ccc1F)C[C@]1(O)C(=O)C(C)=C[C@@H]41)O2 | 8.38 | 9.40 | – | – | – | –
10 | C=C(C)[C@@]12C[C@@H](C)[C@@]34OC(Cc5ccccc5)(O[C@@H]1[C@@H]3C=C(CNC(=O)Cc1ccc(NS(C)(=O)=O)cc1)C[C@]1(O)C(=O)C(C)=C[C@@H]41)O2 | 6.43 | 6.49 | – | – | – | –
11 | C=C(C)[C@@]12C[C@@H](C)[C@@]34OC(Cc5ccccc5)(O[C@@H]1[C@@H]3C=C(COC(=O)Cc1c(F)cccc1F)C[C@]1(O)C(=O)C(C)=C[C@@H]41)O2 | 7.95 | 8.57 | – | – | – | –
12 | C=C(C)[C@@]12C[C@@H](C)[C@@]34OC(Cc5ccccc5)(O[C@@H]1[C@@H]3C=C(COC(=O)Cc1ccc(NS(C)(=O)=O)cc1)C[C@]1(O)C(=O)C(C)=C[C@@H]41)O2 | 8.75 | 8.17 | – | – | – | –
13 | C=C(C)[C@@]12C[C@@H](C)[C@@]34OC(Cc5ccccc5)(O[C@@H]1[C@@H]3C=C(COC(=O)Cc1cccc(F)c1F)C[C@]1(O)C(=O)C(C)=C[C@@H]41)O2 | 8.04 | 8.45 | – | – | – | –
14 | C=C(C)[C@@]12C[C@@H](C)[C@@]34OC(Cc5ccccc5)(O[C@@H]1[C@@H]3C=C(COC(=O)Cc1ccc(NS(C)(=O)=O)c(OC)c1)C[C@]1(O)C(=O)C(C)=C[C@@H]41)O2 | 9.97 | 9.64 | 81.4 | – | 90.8 | –
15 | C=C(C)[C@@]12C[C@@H](C)[C@@]34OC(Cc5ccccc5)(O[C@@H]1[C@@H]3C=C(COC(=O)Cc1cc(F)cc(F)c1)C[C@]1(O)C(=O)C(C)=C[C@@H]41)O2 | 7.23 | 8.08 | – | – | – | –
